From ChEMBL document CHEMBL4396871, “Leveraging a Low-Affinity Diazaspiro Orthosteric Fragment to Reduce Dopamine D3 Receptor (D3R) Ligand Promiscuity across Highly Conserved Aminergic G-Protein-Coupled Receptors (GPCRs)” (J Med Chem, 2019)
pEC50, pIC50, pKi: −log10 of the molar value.

Key:
[1] = target: Mu-type opioid receptor (Homo sapiens) (UniProt P35372); experiment: Displacement of [3H]-DAMGO from human MOR stably expressed in HEK cell membranes at 10 uM after 90 mins by microbeta scintillation counting method relative to control
Outline: (§1)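 Primary screen at 10 μM compound, expressed as % receptor inhibition, from at least three experiments.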

[2] = target: Delta-type opioid receptor (Homo sapiens) (UniProt P41143); experiment: Displacement of [3H]-DADLE from human DOR stably expressed in HEK cell membranes at 10 uM after 90 mins by microbeta scintillation counting method relative to control; outline: as §1
[3] = target: T1, D(3) dopamine receptor (Homo sapiens, UniProt P35462); experiment: Agonist activity at recombinant human D3 receptor expressed in CHOK1 cells assessed as induction of beta arrestin2 recruitment measured after 30 mins by coelenterazine-based beta-galactosidase reporter gene assay; assay type: cell-based
[4] = target: T1, D(3) dopamine receptor; experiment: Antagonist activity at recombinant human D3 receptor expressed in CHOK1 cells assessed as inhibition of dopamine-induced beta arrestin2 recruitment preincubated for 30 mins followed by dopamine addition and measured after 90 mins by coelenterazine-based beta-galactosidase reporter gene assay; assay type: cell-based
[5] = target: T2, D2 dopamine receptor (Homo sapiens, UniProt P14416); experiment: Agonist activity at recombinant human D2 receptor expressed in CHOK1 cells assessed as induction of beta arrestin2 recruitment measured after 30 mins by coelenterazine-based beta-galactosidase reporter gene assay; assay type: ADME, cell-based
[6] = target: T2, D2 dopamine receptor; experiment: Antagonist activity at recombinant human D2 receptor expressed in CHOK1 cells assessed as inhibition of quinpirole-induced beta arrestin2 recruitment preincubated for 30 mins followed by quinpirole addition and measured after 90 mins by coelenterazine-based beta-galactosidase reporter gene assay; assay type: cell-based
[7] = target: D(1A) dopamine receptor (Homo sapiens, UniProt P21728); experiment: Agonist activity at recombinant human D1 receptor expressed in CHOK1 cells assessed as induction of beta arrestin2 recruitment measured after 30 mins by coelenterazine-based beta-galactosidase reporter gene assay; assay type: cell-based
[8] = target: 5-hydroxytryptamine receptor 1A (Homo sapiens, UniProt P08908); experiment: Displacement of [3H]-Way100635 from recombinant human 5HT1A receptor transiently expressed in CHO cell membranes measured after 90 mins by microbeta scintillation counting method
[9] = target: 5-hydroxytryptamine receptor 2B (Homo sapiens, UniProt P41595); experiment: Displacement of [3H]-LSD from recombinant human 5HT2B receptor stably expressed in HEK cell membranes measured after 90 mins by microbeta scintillation counting method
[10] = target: 5-hydroxytryptamine receptor 3A (Homo sapiens) (UniProt P46098); experiment: Displacement of [3H]-GR65630 from recombinant human 5HT3 receptor transiently expressed in HEKT cell membranes at 10 uM measured after 90 mins by microbeta scintillation counting method relative to control; outline: as §1
[11] = target: 5-hydroxytryptamine receptor 6 (Homo sapiens) (UniProt P50406); experiment: Displacement of [3H]-LSD from recombinant human 5HT6 receptor stably expressed in HEK cell membranes at 10 uM measured after 90 mins by microbeta scintillation counting method relative to control; outline: as §1
[12] = target: Histamine H1 receptor (Homo sapiens, UniProt P35367); experiment: Displacement of [3H]-pyrilamine from recombinant human H1 receptor stably expressed in HEK cell membranes measured after 90 mins by microbeta scintillation counting method
[13] = target: Histamine H2 receptor (Homo sapiens, UniProt P25021); experiment: Displacement of [125I]-Iodo-aminopotentidine from human histamine H2 receptor expressed in stable HEK cells after 90 mins by microbeta scintillation counting method; assay type: cell-based
[14] = target: Histamine H4 receptor (Homo sapiens) (UniProt Q9H3N8); experiment: Displacement of [3H]-histamine from human histamine H4 receptor stably expressed in HEKT cell membranes at 10 uM after 90 mins by microbeta scintillation counting method relative to control; outline: as §1
[15] = target: Kappa-type opioid receptor (Homo sapiens) (UniProt P41145); experiment: Displacement of [3H]-U69593 from KOR (unknown origin) at 10 uM after 90 mins by microbeta scintillation counting method relative to control; outline: as §1
[16] = target: Muscarinic acetylcholine receptor M1 (Homo sapiens) (UniProt P11229); experiment: Displacement of [3H]-QNB/[3H]-NMS from human muscarinic M1 receptor expressed in stable CHO cells at 10 uM after 90 mins by microbeta scintillation counting method relative to control; assay type: cell-based; outline: as §1
[17] = target: Muscarinic acetylcholine receptor M5 (Homo sapiens) (UniProt P08912); experiment: Displacement of [3H]-QNB/[3H]-NMS from human muscarinic M5 receptor expressed in stable CHO cells at 10 uM after 90 mins by microbeta scintillation counting method relative to control; assay type: cell-based; outline: as §1
[18] = target: Alpha-1A adrenergic receptor (Homo sapiens, UniProt P35348); experiment: Displacement of [3H]-prazosin from recombinant human alpha1A adrenergic receptor measured after 90 mins by microbeta scintillation counting method
[19] = target: Alpha-1B adrenergic receptor (Homo sapiens, UniProt P35368); experiment: Displacement of [3H]-prazosin from recombinant human alpha1B adrenergic receptor transiently expressed in HEKT cells measured after 90 mins by microbeta scintillation counting method; assay type: cell-based
[20] = target: Nicotinic acetylcholine receptor alpha2/beta2 (Homo sapiens) (UniProt P02708+P17787); experiment: Displacement of [3H]-epibatidine from recombinant human alpha2beta2 nACHR stably expressed in HEK cells at 10 uM measured after 90 mins by microbeta scintillation counting method relative to control; assay type: cell-based; outline: as §1
[21] = target: Neuronal acetylcholine receptor; alpha4/beta2 (Homo sapiens) (UniProt P17787+P43681); experiment: Displacement of [3H]-epibatidine from recombinant human alpha4beta2 nACHR stably expressed in HEK cells at 10 uM measured after 90 mins by microbeta scintillation counting method relative to control; assay type: cell-based; outline: as §1
[22] = target: Neuronal acetylcholine receptor; alpha4/beta4 (Homo sapiens) (UniProt P30926+P43681); experiment: Displacement of [3H]-epibatidine from recombinant human alpha4beta4 nACHR stably expressed in HEK cells at 10 uM measured after 90 mins by microbeta scintillation counting method relative to control; assay type: cell-based; outline: as §1
[23] = target: Beta-1 adrenergic receptor (Homo sapiens) (UniProt P08588); experiment: Displacement of [125I]-pindolol from recombinant human beta1 adrenergic stably expressed in CHO Flp-In cells at 10 uM measured after 90 mins by microbeta scintillation counting method relative to control; assay type: cell-based; outline: as §1
[24] = target: Beta-2 adrenergic receptor (Homo sapiens) (UniProt P07550); experiment: Displacement of [3H]-CGP12177 from recombinant human beta2 adrenergic stably expressed in HEK Flp-In cells at 10 uM measured after 90 mins by microbeta scintillation counting method relative to control; assay type: cell-based; outline: as §1
[25] = target: Beta-3 adrenergic receptor (Homo sapiens) (UniProt P13945); experiment: Displacement of [3H]-CGP12177 from recombinant human beta3 adrenergic stably expressed in HEK Flp-In cells at 10 uM measured after 90 mins by microbeta scintillation counting method relative to control; assay type: cell-based; outline: as §1
[26] = target: GABA-A receptor; anion channel (Rattus norvegicus) (UniProt O09028+P15431+P18506+P18508+P19969+P20236+P23574+P23576+P28471+P28473+P30191+P62813+P63079+P63138+Q91ZM7+Q9ES14); experiment: Displacement of [3H]-muscimol from rat brain GABAA receptor at 10 uM measured after 90 mins by microbeta scintillation counting method relative to control; outline: as §1

T2 sequence (P14416 whole entry): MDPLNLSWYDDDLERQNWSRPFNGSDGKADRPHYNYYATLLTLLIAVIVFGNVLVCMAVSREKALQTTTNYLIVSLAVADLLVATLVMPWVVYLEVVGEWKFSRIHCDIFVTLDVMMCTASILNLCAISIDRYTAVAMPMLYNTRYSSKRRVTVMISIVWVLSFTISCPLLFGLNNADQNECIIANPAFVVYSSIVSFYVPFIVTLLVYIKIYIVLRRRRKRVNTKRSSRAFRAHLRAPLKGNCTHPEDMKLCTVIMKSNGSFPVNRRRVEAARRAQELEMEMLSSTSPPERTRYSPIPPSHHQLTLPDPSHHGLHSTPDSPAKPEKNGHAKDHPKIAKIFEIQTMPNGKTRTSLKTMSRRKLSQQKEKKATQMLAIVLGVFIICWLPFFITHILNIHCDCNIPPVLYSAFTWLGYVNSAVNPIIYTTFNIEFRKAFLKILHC
T1 sequence (P35462 whole entry): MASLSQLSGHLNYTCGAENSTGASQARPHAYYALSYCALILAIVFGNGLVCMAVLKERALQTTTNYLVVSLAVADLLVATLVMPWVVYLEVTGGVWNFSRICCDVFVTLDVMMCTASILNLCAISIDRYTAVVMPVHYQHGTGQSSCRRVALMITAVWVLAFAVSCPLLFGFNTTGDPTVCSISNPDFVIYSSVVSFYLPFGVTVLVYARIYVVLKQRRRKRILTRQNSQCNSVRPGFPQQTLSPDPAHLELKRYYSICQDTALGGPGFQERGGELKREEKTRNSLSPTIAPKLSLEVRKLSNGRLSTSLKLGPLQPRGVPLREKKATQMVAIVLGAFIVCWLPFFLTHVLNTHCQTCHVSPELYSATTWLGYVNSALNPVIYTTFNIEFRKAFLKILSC
5-hydroxytryptamine receptor 6 (Homo sapiens), sequence (P50406 whole entry): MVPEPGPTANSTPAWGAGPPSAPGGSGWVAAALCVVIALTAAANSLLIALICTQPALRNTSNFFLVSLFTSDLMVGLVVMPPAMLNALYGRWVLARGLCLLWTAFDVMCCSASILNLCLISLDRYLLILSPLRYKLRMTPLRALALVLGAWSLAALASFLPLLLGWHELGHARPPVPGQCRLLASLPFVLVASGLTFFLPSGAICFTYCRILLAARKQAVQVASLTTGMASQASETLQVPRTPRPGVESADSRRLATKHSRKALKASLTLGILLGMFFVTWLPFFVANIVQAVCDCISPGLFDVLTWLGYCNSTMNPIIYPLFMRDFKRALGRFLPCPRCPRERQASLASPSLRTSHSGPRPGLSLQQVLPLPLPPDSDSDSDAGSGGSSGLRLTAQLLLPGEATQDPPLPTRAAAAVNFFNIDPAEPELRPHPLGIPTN
Mu-type opioid receptor (Homo sapiens), sequence (P35372 whole entry): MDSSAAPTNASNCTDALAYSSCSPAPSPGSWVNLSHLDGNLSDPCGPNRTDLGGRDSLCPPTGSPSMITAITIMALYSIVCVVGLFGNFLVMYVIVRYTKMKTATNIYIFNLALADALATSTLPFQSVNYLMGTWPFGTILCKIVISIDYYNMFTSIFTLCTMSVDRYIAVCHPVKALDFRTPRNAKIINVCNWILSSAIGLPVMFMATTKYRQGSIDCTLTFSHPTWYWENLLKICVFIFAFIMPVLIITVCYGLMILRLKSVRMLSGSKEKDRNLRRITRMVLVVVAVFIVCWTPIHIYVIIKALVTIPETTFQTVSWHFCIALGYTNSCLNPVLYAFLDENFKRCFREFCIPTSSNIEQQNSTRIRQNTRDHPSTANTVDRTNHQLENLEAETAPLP
Delta-type opioid receptor (Homo sapiens), sequence (P41143 whole entry): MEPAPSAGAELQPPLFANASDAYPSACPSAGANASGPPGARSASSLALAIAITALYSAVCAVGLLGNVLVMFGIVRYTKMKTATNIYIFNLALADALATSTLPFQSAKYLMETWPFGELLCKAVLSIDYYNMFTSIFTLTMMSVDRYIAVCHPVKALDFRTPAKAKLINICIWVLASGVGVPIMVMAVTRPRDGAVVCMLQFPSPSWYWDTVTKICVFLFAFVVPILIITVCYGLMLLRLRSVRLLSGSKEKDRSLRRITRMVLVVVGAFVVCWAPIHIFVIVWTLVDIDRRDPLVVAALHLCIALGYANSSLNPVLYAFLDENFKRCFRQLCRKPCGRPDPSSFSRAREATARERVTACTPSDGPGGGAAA
D(1A) dopamine receptor, sequence (P21728 whole entry): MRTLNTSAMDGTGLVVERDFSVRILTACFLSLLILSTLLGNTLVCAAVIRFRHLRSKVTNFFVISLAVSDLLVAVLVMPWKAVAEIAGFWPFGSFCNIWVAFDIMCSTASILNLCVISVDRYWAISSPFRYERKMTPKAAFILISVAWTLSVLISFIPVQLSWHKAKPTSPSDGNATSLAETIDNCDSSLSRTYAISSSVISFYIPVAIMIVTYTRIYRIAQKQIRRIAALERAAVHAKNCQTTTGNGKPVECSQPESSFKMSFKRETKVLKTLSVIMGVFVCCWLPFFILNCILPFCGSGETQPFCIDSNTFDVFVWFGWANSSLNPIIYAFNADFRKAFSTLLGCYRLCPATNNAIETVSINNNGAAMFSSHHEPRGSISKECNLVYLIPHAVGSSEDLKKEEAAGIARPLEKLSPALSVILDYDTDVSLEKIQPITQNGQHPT
Beta-2 adrenergic receptor (Homo sapiens), sequence (P07550 whole entry, looked up): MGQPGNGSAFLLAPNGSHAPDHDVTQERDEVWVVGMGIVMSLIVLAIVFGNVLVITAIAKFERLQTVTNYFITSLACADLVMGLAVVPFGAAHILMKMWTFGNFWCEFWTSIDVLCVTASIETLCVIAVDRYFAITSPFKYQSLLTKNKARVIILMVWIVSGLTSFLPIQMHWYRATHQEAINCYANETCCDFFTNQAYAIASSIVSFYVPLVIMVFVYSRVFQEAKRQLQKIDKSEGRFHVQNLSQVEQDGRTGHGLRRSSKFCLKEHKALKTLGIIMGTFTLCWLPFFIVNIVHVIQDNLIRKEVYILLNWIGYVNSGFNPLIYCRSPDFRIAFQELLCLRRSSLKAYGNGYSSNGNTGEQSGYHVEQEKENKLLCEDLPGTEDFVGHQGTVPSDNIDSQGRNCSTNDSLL
Histamine H1 receptor, sequence (P35367 whole entry): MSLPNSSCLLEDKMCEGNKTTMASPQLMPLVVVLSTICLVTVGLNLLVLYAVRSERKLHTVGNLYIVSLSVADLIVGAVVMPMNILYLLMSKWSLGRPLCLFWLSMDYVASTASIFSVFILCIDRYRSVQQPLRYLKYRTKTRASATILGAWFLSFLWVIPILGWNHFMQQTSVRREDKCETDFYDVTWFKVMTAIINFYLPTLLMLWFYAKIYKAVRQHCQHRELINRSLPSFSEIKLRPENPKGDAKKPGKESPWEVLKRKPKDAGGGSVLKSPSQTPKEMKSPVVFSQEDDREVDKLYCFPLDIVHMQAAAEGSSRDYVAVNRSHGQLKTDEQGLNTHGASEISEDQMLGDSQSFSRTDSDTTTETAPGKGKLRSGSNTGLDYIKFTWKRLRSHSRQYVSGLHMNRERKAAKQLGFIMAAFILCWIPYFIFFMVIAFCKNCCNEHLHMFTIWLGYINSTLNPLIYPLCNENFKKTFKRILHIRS
Histamine H4 receptor (Homo sapiens), sequence (Q9H3N8 whole entry): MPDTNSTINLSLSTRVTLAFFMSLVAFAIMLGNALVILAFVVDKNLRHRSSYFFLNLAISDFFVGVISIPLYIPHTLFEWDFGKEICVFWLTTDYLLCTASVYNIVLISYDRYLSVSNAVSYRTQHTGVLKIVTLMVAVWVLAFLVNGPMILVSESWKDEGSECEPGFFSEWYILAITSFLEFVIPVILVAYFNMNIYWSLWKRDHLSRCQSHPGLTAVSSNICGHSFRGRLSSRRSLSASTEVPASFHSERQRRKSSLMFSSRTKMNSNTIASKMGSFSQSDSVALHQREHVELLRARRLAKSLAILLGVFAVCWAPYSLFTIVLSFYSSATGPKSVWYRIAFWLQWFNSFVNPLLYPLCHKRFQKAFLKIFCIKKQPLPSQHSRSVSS
Muscarinic acetylcholine receptor M1 (Homo sapiens), sequence (P11229 whole entry): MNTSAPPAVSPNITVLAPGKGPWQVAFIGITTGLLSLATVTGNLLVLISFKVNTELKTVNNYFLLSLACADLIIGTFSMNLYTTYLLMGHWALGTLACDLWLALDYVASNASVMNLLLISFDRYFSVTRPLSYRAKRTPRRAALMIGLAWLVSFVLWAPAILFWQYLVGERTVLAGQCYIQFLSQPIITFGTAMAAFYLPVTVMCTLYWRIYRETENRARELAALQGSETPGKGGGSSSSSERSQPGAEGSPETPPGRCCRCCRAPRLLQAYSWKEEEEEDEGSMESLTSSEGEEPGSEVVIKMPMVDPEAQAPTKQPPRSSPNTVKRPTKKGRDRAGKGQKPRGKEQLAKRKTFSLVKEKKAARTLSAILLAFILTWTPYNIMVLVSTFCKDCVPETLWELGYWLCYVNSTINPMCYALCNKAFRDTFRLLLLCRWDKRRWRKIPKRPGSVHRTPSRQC
Beta-3 adrenergic receptor (Homo sapiens), sequence (P13945 whole entry, looked up): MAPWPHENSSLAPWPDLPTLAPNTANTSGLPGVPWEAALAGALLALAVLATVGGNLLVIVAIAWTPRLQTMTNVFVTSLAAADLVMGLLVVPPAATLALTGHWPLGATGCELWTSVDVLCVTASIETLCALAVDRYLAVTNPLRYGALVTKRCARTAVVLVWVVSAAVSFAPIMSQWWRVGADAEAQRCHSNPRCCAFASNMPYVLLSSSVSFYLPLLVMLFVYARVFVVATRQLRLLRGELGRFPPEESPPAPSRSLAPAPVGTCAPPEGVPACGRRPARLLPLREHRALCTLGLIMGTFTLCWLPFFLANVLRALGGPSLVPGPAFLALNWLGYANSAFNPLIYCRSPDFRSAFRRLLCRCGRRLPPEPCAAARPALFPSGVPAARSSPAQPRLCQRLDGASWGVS

Row | Structure (SMILES) | inhibition [1] [%] | inhibition [2] [%] | pIC50 [4] | pIC50 [6] | EC50 [7] | pKi [8] | pKi [9] | inhibition [10] [%] | inhibition [11] [%] | pKi [12] | pKi [13] | inhibition [14] [%] | inhibition [15] [%] | inhibition [16] [%] | inhibition [17] [%] | pKi [18] | pKi [19] | inhibition [20] [%] | inhibition [21] [%] | inhibition [22] [%] | further results
1 | COc1ccccc1N1CCN(CCCSc2nnc(-c3ccccc3)n2C)CC1 | < 50 | < 50 | 8.06 | 6.48 | Not Active | 9.05 | 7.38 | < 50 | < 50 | 7.40 | 6.06 | < 50 | < 50 | < 50 | < 50 | 7.31 | 7.03 | < 50 | < 50 | < 50 | pEC50 ([3]; read-out: EC50): 6.78; pEC50 ([5]; read-out: EC50): 6.60; inhibition [23]: < 50%; inhibition [24]: 60%; inhibition [25]: < 50%; inhibition [26]: < 50%
2 | COc1ccccc1N1CCC2(CCN(CCCSc3nnc(-c4ccccc4)n3C)CC2)CC1 | < 50 | < 50 | 7.38 | 5.79 | Not Active | 5.89 | 5.67 | < 50 | < 50 | 8.10 | 6.22 | < 50 | < 50 | 54 | < 50 | 5.66 | 5.66 | < 50 | < 50 | < 50 | EC50 [3]: Not Active; EC50 [5]: Not Active; inhibition [23]: < 50%; inhibition [24]: < 50%; inhibition [25]: < 50%; inhibition [26]: < 50%
